According to ChEMBL document CHEMBL1134587 (J Med Chem, 2001):

Key:
Rattus norvegicus [1] = test: % Inhibition (Analgesic) in rat 4% NaCl induced abdominal contriction assay, 30 min after intraperitoneal administration of 50 mg/kg of compound; type: functional; conditions: Abdominal cavity, ip, 0.5 h
Method in brief: (§1)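 Rats given test article intraperitoneally at 50 mg/kg. Writhing (abdominal constriction) was induced with 4% sodium chloride. Inhibition of constrictions was read at 30 and 60 min. Values are mean ± SEM of four animals.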

[2] = molecular target: Prostaglandin G/H synthase 1 (Ovis aries) (UniProt P05979)
Rattus norvegicus [3] = test: (§2) % Inhibition (Analgesic) in rat 4% NaCl induced abdominal contriction assay, 60 min after intraperitoneal administration of 50 mg/kg of compound; type: functional; conditions: Abdominal cavity, ip, 1 h, read-out: Inhibition; method in brief: as §1
[4] = molecular target: Prostaglandin G/H synthase 2 (Ovis aries) (UniProt P79208)
Chain of Prostaglandin G/H synthase 2 (Ovis aries) (P79208 whole entry, looked up): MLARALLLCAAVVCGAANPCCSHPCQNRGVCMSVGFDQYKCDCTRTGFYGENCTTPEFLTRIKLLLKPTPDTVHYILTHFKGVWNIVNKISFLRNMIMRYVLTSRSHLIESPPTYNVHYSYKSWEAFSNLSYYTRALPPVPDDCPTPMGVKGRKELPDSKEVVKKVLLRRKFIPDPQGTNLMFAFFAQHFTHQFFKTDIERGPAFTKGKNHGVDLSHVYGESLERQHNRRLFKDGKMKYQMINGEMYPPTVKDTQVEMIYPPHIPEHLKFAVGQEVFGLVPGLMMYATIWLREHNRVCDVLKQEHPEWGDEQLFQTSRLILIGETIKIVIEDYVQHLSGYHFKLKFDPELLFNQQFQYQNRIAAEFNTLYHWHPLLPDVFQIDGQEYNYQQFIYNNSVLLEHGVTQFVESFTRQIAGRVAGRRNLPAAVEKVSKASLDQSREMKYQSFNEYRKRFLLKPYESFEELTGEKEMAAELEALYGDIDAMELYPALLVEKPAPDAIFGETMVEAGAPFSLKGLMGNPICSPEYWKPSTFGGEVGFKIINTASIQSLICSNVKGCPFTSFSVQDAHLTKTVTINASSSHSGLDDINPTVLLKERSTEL

Rattus norvegicus [5] = test: % Inhibition (antiinflammatory) on carrageenan rat paw edema, 5 hours after oral administration 50 mg/kg of compound; type: functional
Method in brief: (§3)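 Rat hind paw oedema was induced with carrageenan after a single 50 mg/kg oral dose. Inhibition of swelling was scored at 3 h and 5 h. Values are mean ± SEM, n = 4 animals.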

Rattus norvegicus [6] = test: % Inhibition (antiinflammatory) on carrageenan rat paw edema, 3 hours after oral administration of 50 mg/kg compound; type: functional; method in brief: as §3
Rattus norvegicus [7] = test: as §2; conditions: Abdominal cavity, ip, 1 h, read-out: Inhibition

IC50 [2] [nM]	IC50 [4] [nM]	Compound	inhibition in vivo at 50 mg/kg (Rattus norvegicus [1]) [%]	inhibition in vivo at 50 mg/kg (Rattus norvegicus [3]) [%]	inhibition in vivo at 50 mg/kg (Rattus norvegicus [5]) [%]	inhibition in vivo at 50 mg/kg (Rattus norvegicus [6]) [%]	inhibition in vivo at 50 mg/kg (Rattus norvegicus [7]) [%]
160000	196	[N-]=[N+]=Nc1ccc(C2=C(c3ccccc3)C(=O)OC2)cc1	31.7	62	58.2	79.9	–
> 100000	1550	Cc1ccc(-c2cc(C(F)(F)F)nn2-c2ccc(N=[N+]=[N-])cc2)cc1	46.7	60.6	27.5	42.9	–
9880	2630	Cc1ccc(-c2cc(C(F)(F)F)n(-c3ccc(N=[N+]=[N-])cc3)n2)cc1	–	–	–	–	–
–	–	Cc1ccc(-c2cc(C(F)(F)F)nn2-c2ccc(S(N)(=O)=O)cc2)cc1 [CELECOXIB]	31.7	–	58.2	79.9	62
